ChEMBL document CHEMBL4028918, “7-Phenoxy-Substituted 3,4-Dihydro-2H-1,2,4-benzothiadiazine 1,1-Dioxides as Positive Allosteric Modulators of α-Amino-3-hydroxy-5-methyl-4-isoxazolepropionic Acid (AMPA) Receptors with Nanomolar Potency” (J Med Chem, 2018)
Active and inactive are the calls of the source. The calls are words filed in the database; no cut-off is given here.

Tests used:
Glutamate receptor 2 = Glutamate receptor 2 (Homo sapiens, UniProt P42262); experiment: Positive allosteric modulation of GluA2 (Q) flop isoform (unknown origin) expressed in HEK293 cells assessed as potentiation of glutamate-evoked calcium flux by fluo-4/AM dye-based fluorescence assay; assay type: cell-based
Sequence of Glutamate receptor 2 (P42262 whole entry, the tested form may be a part, canonical isoform): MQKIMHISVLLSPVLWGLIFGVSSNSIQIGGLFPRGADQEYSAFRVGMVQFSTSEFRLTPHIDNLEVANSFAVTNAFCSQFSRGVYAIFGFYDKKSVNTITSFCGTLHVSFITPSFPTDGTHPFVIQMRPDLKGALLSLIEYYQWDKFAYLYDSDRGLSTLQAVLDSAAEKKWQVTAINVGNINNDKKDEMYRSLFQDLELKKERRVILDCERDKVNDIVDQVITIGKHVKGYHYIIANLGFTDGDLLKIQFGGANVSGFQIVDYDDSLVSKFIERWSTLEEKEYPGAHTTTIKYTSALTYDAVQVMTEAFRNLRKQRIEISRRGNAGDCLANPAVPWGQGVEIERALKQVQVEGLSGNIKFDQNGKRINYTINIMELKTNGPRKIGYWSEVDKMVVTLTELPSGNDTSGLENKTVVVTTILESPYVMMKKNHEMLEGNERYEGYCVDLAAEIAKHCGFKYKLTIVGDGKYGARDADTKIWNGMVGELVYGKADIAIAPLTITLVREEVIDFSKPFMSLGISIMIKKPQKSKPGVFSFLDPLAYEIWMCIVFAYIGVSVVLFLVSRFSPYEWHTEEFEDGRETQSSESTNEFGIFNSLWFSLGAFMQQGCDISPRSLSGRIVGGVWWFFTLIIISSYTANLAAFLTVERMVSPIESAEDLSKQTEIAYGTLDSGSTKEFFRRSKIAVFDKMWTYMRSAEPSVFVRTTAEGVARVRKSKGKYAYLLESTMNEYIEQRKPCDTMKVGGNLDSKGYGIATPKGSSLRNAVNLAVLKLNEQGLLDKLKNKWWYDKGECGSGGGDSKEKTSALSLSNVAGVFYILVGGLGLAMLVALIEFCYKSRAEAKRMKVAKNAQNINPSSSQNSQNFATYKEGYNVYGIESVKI

Rattus norvegicus [1] = species: Rattus norvegicus; experiment: Induction of dimerization of rat N-terminal His-tagged GluA2-LBD-N775S mutant expressed in Escherichia coli Origami B (DE3) assessed as intrinsic binding constant by small-angle X-ray scattering method
Method in brief: (§1)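 1 μL modulator in DMSO was added to 29 μL protein. Samples were held at 4 °C and read on the CHESS G1 beamline, three replicates averaged, with buffer subtraction.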

Rattus norvegicus [2] = species: Rattus norvegicus; experiment: Induction of dimerization of rat N-terminal His-tagged GluA2-LBD-N775S mutant expressed in Escherichia coli Origami B (DE3) assessed as dimerization constant by small-angle X-ray scattering method; method in brief: as §1
Rattus norvegicus [3] = species: Rattus norvegicus; experiment: Induction of dimerization of rat N-terminal His-tagged/15N-labeled GluA2-LBD-N775S mutant expressed in Escherichia coli Origami B (DE3) at 90 uM by NMR spectroscopy

SMILES	EC50 (Glutamate receptor 2; read-out: EC50) [nM]	also measured
O=S1(=O)NCN(CCF)c2ccc(Cl)cc21	20400	K (Rattus norvegicus [1]): 2 ×10⁻⁶ M
Cc1ccc(Oc2ccc3c(c2)S(=O)(=O)NCN3C)cc1	950	–
Cc1cccc(Oc2ccc3c(c2)S(=O)(=O)NCN3C)c1	390	–
COc1ccc(Oc2ccc3c(c2)S(=O)(=O)NCN3C2CC2)cc1	1820	–
CC1N(C)c2ccc(Cl)cc2S(=O)(=O)N1C (stereo not drawn)	18700	–
N#Cc1cccc(Oc2ccc3c(c2)S(=O)(=O)NCN3C2CC2)c1	450	–
COc1ccc(Oc2ccc3c(c2)S(=O)(=O)NCN3C)cc1	5900	–
O=S1(=O)NCN(C2CC2)c2ccc(F)cc21	810	K (Rattus norvegicus [1]): 9 ×10⁻⁷ M
Cc1ccccc1Oc1ccc2c(c1)S(=O)(=O)NCN2C1CC1	15600	–
O=S1(=O)NCN(C2CC2)c2ccc(Oc3ccccc3)cc21	710	–
Cc1ccccc1Oc1ccc2c(c1)S(=O)(=O)NCN2C	–	EC50 (Glutamate receptor 2; read-out: pEC50 (converted)): > 10000 nM
COc1ccccc1Oc1ccc2c(c1)S(=O)(=O)NCN2C	> 10000	–
Cc1ccc(Oc2ccc3c(c2)S(=O)(=O)NCN3C2CC2)cc1	3190	–
COc1ccccc1Oc1ccc2c(c1)S(=O)(=O)NCN2C1CC1	15600	–
COc1cccc(Oc2ccc3c(c2)S(=O)(=O)NCN3C)c1	370	–
COc1cccc(Oc2ccc3c(c2)S(=O)(=O)NCN3C2CC2)c1	2	K (Rattus norvegicus [2]): 32 mM; Activity (Rattus norvegicus [3]): Active; K (Rattus norvegicus [1]): 5 ×10⁻¹¹ M
Cc1cccc(Oc2ccc3c(c2)S(=O)(=O)NCN3C2CC2)c1	50	–
CN1CNS(=O)(=O)c2cc(Oc3ccccc3)ccc21	7620	–
